Test [1] deals with Rattus norvegicus. Briefly: Inhibition of the 6-OHDA-induced Hypokinesia in rat, at 50 mg/Kg sc, expressed as cumulative ambulation score. It is filed as functional. The method, boiled down:
(§1)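 Male Sprague-Dawley rats (~280 g), anesthetized with pentobarbital, got 6-OHDA (26 µg/4 µL) bilaterally into the anterolateral hypothalamus. Four days later, only near-akinetic rats in a 36-square open field were used. Doses were free base, given sc in distilled water or Tween 80 suspension. Ambulation (all four limbs in one square) was scored in six 2-min periods at 15–120 min, then summed.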

In test [2] the test system is Rattus norvegicus. Briefly: Inhibition of the 6-OHDA-induced Hypokinesia in rat, at 50 mg/Kg sc, expressed as cumulative ambulation score; inactive. It is filed as functional, organism-based. The essentials:
as §1

Test [3] deals with Rattus norvegicus. The test can be described thus: Inhibition of the 6-OHDA-induced Hypokinesia in rat, at 25 mg/Kg sc, expressed as cumulative ambulation score. It is filed as functional. The essentials:
as §1

The test system of test [4] is Rattus norvegicus. Briefly: Rotational behavior induced by the compound in rat with a unilateral 6-OHDA-induced lesion of the Nigro-striatal dopamine, at 75 mg/Kg sc. The class given is functional. The essentials: (§2)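 Rats (~250 g at surgery, pentobarbital 40 mg/kg ip) received unilateral 6-OHDA (8 µg in 3 µL) to lesion the nigrostriatal pathway. At 3–4 weeks, rats turning 8–10 times/min after apomorphine 0.25 mg/kg sc were selected. They were housed singly, food-restricted to 350–400 g, dosed sc (free base) in groups of 4–8, and placed at once in automatic rotometers. Total contralateral turns (mean ± SEM) and duration of action (h) were recorded.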

The subject of test [5] is Rattus norvegicus. Briefly: Rotational behavior induced by the compound in rat with a unilateral 6-OHDA-induced lesion of the Nigro-striatal dopamine, at 25 mg/Kg sc; duration of activity=4 hr. The class given is functional. The method, boiled down: as §2
For test [6], the species on record is Rattus norvegicus. The test can be described thus: Duration of activity in rat. The class given is functional. The method, boiled down: as §2
The subject of test [7] is Rattus norvegicus. Briefly: Rotational behavior induced by the compound in rats with a unilateral 6-OHDA-induced lesion of the Nigro-striatal dopamine, at 50 mg/Kg sc; duration of activity=6 hr. It is filed as functional. The method, boiled down:
as §2

The test system of test [8] is Rattus norvegicus. The test can be described thus: Inhibition of the 6-OHDA-induced Hypokinesia in rat, at 25 mg/Kg sc, expressed as cumulative ambulation score; inactive. It is filed as functional, organism-based. The essentials: as §1
Test [9] relates to Rattus norvegicus. The test can be described thus: Rotational behavior induced by the compound in rat with a unilateral 6-OHDA-induced lesion of the Nigro-striatal dopamine, at 50 mg/Kg sc, duration of activity=6 hr. It is filed as functional.
Test [10] relates to Rattus norvegicus. Briefly: Rotational behavior induced by the compound in rat with a unilateral 6-OHDA-induced lesion of the Nigro-striatal dopamine, at 75 mg/Kg sc; duration of activity=9 hr. It is filed as functional.
Test [11] concerns Rattus norvegicus. The test can be described thus: Rotational behavior induced by the compound in rat with a unilateral 6-OHDA-induced lesion of the Nigro-striatal dopamine, at 25 mg/Kg sc; duration of activity=5 hr. The class given is functional.
Test [12] relates to Rattus norvegicus. The test can be described thus: Effect on dopamine agonist-induced rotation in unilaterally 6-OH-DA-lesioned rat at 0.5 mg/kg, ip; Compound 35 was injected subcutaneously at 75 mg/kg. It is filed as functional. The method, boiled down: (§3)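 Rats were unilaterally 6-OHDA-lesioned and apomorphine-screened for rotation. Haloperidol (0.1, 0.25 or 0.5 mg/kg ip) or vehicle was given 1 h before the DA agonist (75 mg/kg sc). Total contralateral turns were counted automatically in rotometers (mean ± SEM). Percent decrease was taken relative to vehicle pretreatment, with significance by Student's t test.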

Test [13] relates to Rattus norvegicus. Briefly: Percent decrease on dopamine agonist-induced rotation in unilaterally 6-OH-DA-lesioned rat at 0.5 mg/kg. The class given is functional. The essentials:
as §3

Test [14] concerns Rattus norvegicus. The test can be described thus: Percent decrease on dopamine agonist-induced rotation in unilaterally 6-OH-DA-lesioned rat at 0.25 mg/kg. It is filed as functional. The method, boiled down: as §3
Test [15] deals with Rattus norvegicus. Briefly: Effect on dopamine agonist-induced rotation in unilaterally 6-OH-DA-lesioned rat at 0.25 mg/kg, ip; Compound 35 was injected subcutaneously at 75 mg/kg. It is filed as functional. The method, boiled down:
as §3

Test [16] concerns Rattus norvegicus. Briefly: Drug pretreatment vs. vehicle pretreatment; statistical analysis by Student''s t test at 0.1 mg/kg; NS-Not Significant. It is filed as functional, organism-based. More on the design: dose 0.1 mg/kg. The essentials: as §3
Test [17] deals with Rattus norvegicus. The test can be described thus: Percent decrease on dopamine agonist-induced rotation in unilaterally 6-OH-DA-lesioned rat at 0.1 mg/kg. The class given is functional. The method, boiled down: as §3
Test [18] has as its system Rattus norvegicus. The test can be described thus: Effect on dopamine agonist-induced rotation in unilaterally 6-OH-DA-lesioned rat at 0.1 mg/kg, ip; Compound 35 was injected subcutaneously at 75 mg/kg. It is filed as functional. The essentials: as §3
In test [19] the test system is Rattus norvegicus. The test can be described thus: Rotational behavior induced by the compound in rats with a unilateral 6-OHDA-induced lesion of the Nigro-striatal dopamine, at 8 mg/Kg sc. It is filed as functional. The essentials: as §2
Test [20] relates to Rattus norvegicus. The test can be described thus: Inhibition of the 6-OHDA-induced Hypokinesia in rat, at 10 mg/Kg sc, expressed as cumulative ambulation score. It is filed as functional. The essentials:
as §1

For test [21], the species on record is Rattus norvegicus. The test can be described thus: Duration of activity was determined. The class given is functional. The method, boiled down: as §2
In test [22] the test system is Rattus norvegicus. The test can be described thus: Rotational behavior induced by the compound in rat with a unilateral 6-OHDA-induced lesion of the Nigro-striatal dopamine, at 50 mg/Kg sc; duration of activity=6 hr. It is filed as functional. The method, boiled down: as §2

Calls of active or inactive are those of the source. No cut-off for these calls is given here.

`CCCN1CCN(c2cccccc2=O)CC1` registered a Score in the test with Rattus norvegicus [1] of 159.

Regarding `O=c1cccccc1N1CCNCC1`, in the test on Rattus norvegicus [1], the Score turned out to be 55.

Take `CN1CCC(c2cccccc2=O)CC1`: the Score result with Rattus norvegicus [2] is “inactive”.

For `O=c1cccccc1N1CCN(CCOc2ccccc2)CC1`, the Score entry in the test with Rattus norvegicus [2] was “inactive”.

For the compound `CC(=O)OCCN1CCN(c2cccccc2=O)CC1`, the Score came out at 106 in the test with Rattus norvegicus [3]; 3640 in the test with Rattus norvegicus [4]; 232 in the test with Rattus norvegicus [1]; 743 with Rattus norvegicus [5]; 1485 in the test on Rattus norvegicus [7]. The same compound returned a Duration of action in the test filed under Rattus norvegicus [6] of 10 h.

As for `CCOCCN1CCN(c2cccccc2=O)CC1.O=C(O)/C=C\C(=O)O`, the Score in the test with Rattus norvegicus [1] was found to be 67.

As to `CC(=O)NCCN1CCN(c2cccccc2=O)CC1`, the Score result in the test with Rattus norvegicus [2] is “inactive”.

As for `O=C1CCCCCC1N1CCN(CCO)CC1` (stereo not given), in the test on Rattus norvegicus [2], the Score result is “inactive”.

In the test on Rattus norvegicus [1], `O=c1cccccc1N1CCN(CCCO)CC1` returned a Score of 71.

Regarding `CC(O)C(C)N1CCN(c2cccccc2=O)CC1` (stereo not given), the Score result with Rattus norvegicus [8] was “inactive”.

In the case of `CC1CCN(c2cccccc2=O)CC1`, the Score result in the test with Rattus norvegicus [2] is “inactive”.

With `CN1CCN(c2cccccc2=O)CC1.O=C(O)/C=C\C(=O)O`, the Score in the test on Rattus norvegicus [9] is on record as 1814; in the test on Rattus norvegicus [10], 2842; with Rattus norvegicus [1] it was 278; with Rattus norvegicus [11], 551. This compound also registered a Duration of action in the test listed under Rattus norvegicus [6] of 9 h.

As for `CC(C)N1CCN(c2cccccc2=O)CC1`, the Score in the test with Rattus norvegicus [1] is 431.

Turning to `CN1CCN(c2ccccc2)CC1`, in the test with Rattus norvegicus [2], the Score result was “inactive”.

As for `O=C(CCCN1CCC(O)(c2ccc(Cl)cc2)CC1)c1ccc(F)cc1` [HALOPERIDOL], the entries for the “Total no. of turns” value in the test with Rattus norvegicus [12], in the test on Rattus norvegicus [15] and in the test on Rattus norvegicus [18] were 567, 1055 and 1626, respectively. Also, the Decrease is -77% in the test on Rattus norvegicus [13], -56% with Rattus norvegicus [14] and -33% with Rattus norvegicus [17]. Moreover, in the test on Rattus norvegicus [16], the P result is “inactive”.

Regarding `CCCCN1CCN(c2cccccc2=O)CC1`, the Score result in the test on Rattus norvegicus [2] is “inactive”.

`N#CCN1CCN(c2cccccc2=O)CC1`: the Score with Rattus norvegicus [1] is 126.

With `O=c1cccccc1N1CCN(CC(O)CO)CC1` (stereo not given), the Score in the test with Rattus norvegicus [1] is reported as 58.

In the case of `CC(O)CN1CCN(c2cccccc2=O)CC1` (stereo not given), the Score in the test on Rattus norvegicus [3] is reported as 190; in the test with Rattus norvegicus [1], 400.

For `CC(C)C[C@H]1C(=O)N2CCC[C@H]2[C@]2(O)O[C@](NC(=O)[C@@H]3C=C4c5cccc6[nH]c(Br)c(c56)C[C@H]4N(C)C3)(C(C)C)C(=O)N12` [BROMOCRIPTINE], the Score in the test with Rattus norvegicus [19] came to 4868; with Rattus norvegicus [20], 112. In the test listed under Rattus norvegicus [21], the Duration of action came out at 18 h.

On to `CN1CCCN(c2cccccc2=O)CC1`, for which the Score result with Rattus norvegicus [2] is “inactive”.

On to `CCOC(=O)CN1CCN(c2cccccc2=O)CC1`, for which the Score entry in the test with Rattus norvegicus [2] is “inactive”.

For `O=c1cccccc1N1CCN(CCO)CC1`, the Score in the test on Rattus norvegicus [3] is 88; in the test with Rattus norvegicus [4], 4582; in the test on Rattus norvegicus [1] it was 187; with Rattus norvegicus [22] it was 1378; in the test with Rattus norvegicus [5], 369. The compound also displayed a Duration of action in the test filed under Rattus norvegicus [6] of 12 h.

Turning to `O=c1ccc(Cl)ccc1N1CCN(CCO)CC1`, the Score entry with Rattus norvegicus [2] is “inactive”.

With `NC(=O)CN1CCN(c2cccccc2=O)CC1`, in the test on Rattus norvegicus [2], the Score result is “inactive”.

Take `OCCN1CCN(c2ccccc2)CC1`: in the test with Rattus norvegicus [2], the Score entry was “inactive”.

Consider `CC(C)(C)C(=O)OCCN1CCN(c2cccccc2=O)CC1.O=C(O)/C=C\C(=O)O`, for which, in the test with Rattus norvegicus [1], the Score was determined as 137.

Turning to `CC(C)CN1CCN(c2cccccc2=O)CC1.O=C(O)/C=C\C(=O)O`, the Score with Rattus norvegicus [3] stood at 372.

Take `Br.O=c1c(Br)ccccc1N1CCN(CCO)CC1`: in the test on Rattus norvegicus [1], the Score turned out to be 136.

With `CC(CO)N1CCN(c2cccccc2=O)CC1` (stereo not given), the Score result in the test with Rattus norvegicus [8] is “inactive”.

`CC(C)(C)N1CCN(c2cccccc2=O)CC1`: the Score entry in the test on Rattus norvegicus [2] was “inactive”.

Regarding `CCN1CCN(c2cccccc2=O)CC1`, the Score in the test with Rattus norvegicus [1] was 70.

The values above are taken from ChEMBL document CHEMBL1122686, “Troponoids. 6. Troponylpiperazines: a new class of dopamine agonists” (1984).
